A selection: hits, their analogues and other compounds. The true share with any hit is near 3.9%.
OX1R antag-1: blocks the human orexin 1 receptor | AID 485270 | inhibition, % at 6.6 µM | OX1R-expressing cells, FRET antagonist read-out | O43613 | 330,000 tested, 1.8% active; in the data active = inhibition mostly above about 38%, no sharp cut-off; inactive = mostly below about 40%;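 also: 0% = agonist challenge alone and 100% = reference antagonist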
TAAR1 agonist: agonists of human TAAR1; 360,000 tested, 0.99% active; CHO RD-HGA16 TAAR1, Fluo-8 calcium fluorescence; vehicle wells 0%, saturating PEA agonist 100%; Q96RJ0; activation, % at 3 µM;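 active = activation above the mean activation of all test compounds in the run plus 3 SD, cut at about 38% in these data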
Target sequence (Q96RJ0 whole entry, looked up): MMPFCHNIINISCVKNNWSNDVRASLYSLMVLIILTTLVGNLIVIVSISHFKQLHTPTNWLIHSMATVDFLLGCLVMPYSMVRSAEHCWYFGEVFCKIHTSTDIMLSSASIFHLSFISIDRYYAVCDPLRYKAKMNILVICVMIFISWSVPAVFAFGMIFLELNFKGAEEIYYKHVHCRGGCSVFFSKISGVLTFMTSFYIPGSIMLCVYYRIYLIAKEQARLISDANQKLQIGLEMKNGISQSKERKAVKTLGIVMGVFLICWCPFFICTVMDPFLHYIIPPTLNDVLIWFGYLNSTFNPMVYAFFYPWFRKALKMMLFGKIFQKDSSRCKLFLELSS
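Signal – calcium-sensitive Fluo-8 signal, excitation 470-495, emission 515-575 nm · System – RD-HGA16 (CHO) cells co-expressing Gα16 and hTAAR1 · Incubation – 17-24 h seeding, 75 min 37 °C dye, 30 min RT · Compound dosing – 3 µM single concentration · Repeats – no replicates (n 1)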
TAAR1 antag: antagonists of human TAAR1; Q96RJ0; CHO RD-HGA16 TAAR1, Fluo-8 calcium fluorescence, antagonist; inhibition, % at 3 µM; 360,000 tested, 1.5% active;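 active = inhibition above a per-plate cutoff, the mean inhibition of test compounds on that plate plus 3 SD, cut at about 49% in these data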;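 also: 0% = DMSO plus EC80 beta-PEA response and 100% = DMSO alone without agonist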
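Assay system: RD-HGA16 CHO cells with stable hTAAR1 and Gα16 / Reagent: EC80 β-phenethylamine stimulus / Doses: 3 µM, single point / Timing: dye loading 75 min at 37 °C, then 30 min room temperature / Measured by: Fluo-8 intracellular calcium dye fluorescence, real-time kinetic reads / Controls: vehicle wells and EC80 agonist wells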
OX1R antag-2: human HCRTR1 antagonism; O43613; CHO/OX1R cells, Fluo-8 calcium fluorescence, orexin A; inhibition, % at 5 µM; 330,000 tested, 0.43% active; AID 434989;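 active = inhibition above its plate's threshold, mean inhibition of all tested compounds on the plate plus 3 SD, cut at about 37% in these data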;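 also: 0% = orexin A challenge wells and 100% = SB-334867-A antagonist wells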
CHO parental Ca: counter-screen for OX1R antagonists: effect in parental CHO cells; parental CHO-K1, ATP-induced calcium, Fluo-8 fluorescence; inhibition, % at 5.6 µM; 330,000 tested, 0.63% active;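 active = inhibition above that plate's mean sample inhibition plus 3 SD, cut at about 26% in these data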;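 also: 0% = ATP-challenged DMSO wells and 100% = DMSO wells without ATP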
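Test system: parental CHO cells; detection: calcium-sensitive Fluo-8 fluorescence; evaluation: percent inhibition of calcium signal; also added: ATP as calcium-mobilizing challenge; repeats: one well per compound; control set: ATP-challenged DMSO wells low, unchallenged DMSO wells high; compound: single nominal dose of 5.6 µM per compound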
* marks the source's active call; other numbers are inactive results.

Results for CCN(CC)C(=O)C1=C(C)N(Cc2ccc(C(C)(C)C)cc2)C(=O)C(CC(=O)NCCCCc2ccccc2)C1 (centres undefined) ?
TAAR1 agonist: -2; TAAR1 antag: 1

How did CCOC(=O)c1c(SCCN2CCCCC2)n(-c2ccccc2)c(=S)n(-c2ccccc2)c1=O do in these assays?
TAAR1 agonist: 0; TAAR1 antag: 4

What do the screens show for `COc1ccc(N2CCN(C(=O)CSc3nc4ccccc4c(=O)[nH]3)CC2)cc1`?
OX1R antag-1: 31; TAAR1 agonist: -2; TAAR1 antag: -8; OX1R antag-2: -21; CHO parental Ca: -12

Results for CC(C)NC(=O)N(C)C[C@@H]1Oc2c(NC(=O)C3CCOCC3)cccc2C(=O)N([C@@H](C)CO)C[C@H]1C ?
OX1R antag-1: 5; TAAR1 agonist: 1; TAAR1 antag: 3; OX1R antag-2: -4; CHO parental Ca: -4

What do the screens show for `CC1(CC(=O)N/N=C/c2cc([N+](=O)[O-])c(O)cc2O)OCCO1`?
OX1R antag-1: 52*; TAAR1 agonist: 4; TAAR1 antag: 7; OX1R antag-2: -2; CHO parental Ca: -2

What do the screens show for `C=CCn1c(SCC(=O)Nc2ccc3c(c2)OCCO3)nc2cc(C(=O)O)ccc2c1=O`?
OX1R antag-1: -1; TAAR1 agonist: 4; TAAR1 antag: -23; OX1R antag-2: 10; CHO parental Ca: -6

How did COc1ccc(N2C(=O)c3cccc4cccc(c34)C2=O)cc1 do in these assays?
OX1R antag-1: 13; TAAR1 agonist: 1; TAAR1 antag: -10; OX1R antag-2: -11; CHO parental Ca: -5

What do the screens show for `Cc1nc(NCCCn2ccnc2)c2ccccc2n1`?
OX1R antag-1: 5; TAAR1 agonist: 8; TAAR1 antag: 0; OX1R antag-2: -2; CHO parental Ca: -12

How did CCOC(=O)c1c(NC(=O)COC(=O)c2nc(Cl)ccc2Cl)sc(C(=O)N(C)C)c1C do in these assays?
OX1R antag-1: 10; TAAR1 agonist: 12; TAAR1 antag: 51*; OX1R antag-2: -20; CHO parental Ca: -20

How did CNS(=O)(=O)c1cc(Nc2ncnc3sccc23)ccc1C do in these assays?
OX1R antag-1: 63*; TAAR1 agonist: 5; TAAR1 antag: 7; OX1R antag-2: 19; CHO parental Ca: 4

How did NC1CCN(c2nc3c(cc2F)c(=O)c(C(=O)O)cn3-c2ccc(F)cc2F)C1 (centres undefined) do in these assays?
OX1R antag-1: 10; TAAR1 agonist: 2; TAAR1 antag: -18; OX1R antag-2: -11; CHO parental Ca: -4

How did Cc1c(NC(=O)CN2C(=O)c3cccc4cccc2c34)c(=O)n(-c2ccccc2)n1C do in these assays?
OX1R antag-1: 76*; TAAR1 agonist: 6; TAAR1 antag: -13; OX1R antag-2: -13; CHO parental Ca: -7

What do the screens show for `Clc1cccc(-c2nc(NCc3cccnc3)c3ccccc3n2)c1`?
OX1R antag-1: 64*; TAAR1 agonist: 17; TAAR1 antag: 24; OX1R antag-2: 10; CHO parental Ca: -12

What do the screens show for `Cc1ccc(C)c(NC(=S)NNc2ccc(F)cc2F)c1`?
OX1R antag-1: 17; TAAR1 agonist: 0; TAAR1 antag: 44; OX1R antag-2: 83*; CHO parental Ca: 71*

Results for CCc1ccc2cc3c(cc2n1)C(=O)c1ccccc1-3 ?
TAAR1 agonist: 0; TAAR1 antag: -10

Results for O=C(NC1CCCC1)C(c1ccncc1)N(Cc1ccccc1)C(=O)Cc1cccs1 (centres undefined) ?
OX1R antag-1: 9; TAAR1 agonist: 10; TAAR1 antag: -11; OX1R antag-2: -33; CHO parental Ca: -28

What do the screens show for `CN(CC(=O)Nc1cccc(F)c1)C(=O)c1ccccc1Sc1ccccc1C#N`?
OX1R antag-1: 33*; TAAR1 agonist: 5; TAAR1 antag: 26; OX1R antag-2: 14; CHO parental Ca: -21

What do the screens show for `Cc1ccc2c(c1)C(=O)N(CCCCO)C2=O`?
OX1R antag-1: 15; TAAR1 agonist: 11; TAAR1 antag: 0; OX1R antag-2: -10; CHO parental Ca: 1

What do the screens show for `COc1ccc(S(=O)(=O)N(CC(=O)N/N=C/c2cccs2)c2cc(C)cc(C)c2)cc1OC`?
OX1R antag-1: 50*; TAAR1 agonist: 13; TAAR1 antag: 47; OX1R antag-2: 35; CHO parental Ca: -26

What do the screens show for `O=c1[nH]c(CSc2nc3ccccc3[nH]2)nc2c1cnn2-c1ccccc1`?
OX1R antag-1: 106*; TAAR1 agonist: 13; TAAR1 antag: 42; OX1R antag-2: 90*; CHO parental Ca: 52*

Results for COc1cccc(CN2CC(C(=O)NCCc3cn4cccnc4n3)CCC2=O)c1 (centres undefined) ?
TAAR1 agonist: 2; TAAR1 antag: -31

Results for COC(=O)c1cc(S(=O)(=O)NCC2CCN(C(=O)C(=O)c3cccs3)CC2)cs1 ?
TAAR1 agonist: 3; TAAR1 antag: -19

High-throughput results (PubChem)
